ChEMBL document CHEMBL1150052, “A colorimetric microassay for the detection of agents that interact with DNA” (J Nat Prod, 1992)
Converted amounts (≈) assume the structure as drawn.

Experiments:
Nucleic Acid = test: Displacement of methyl green from DNA after 24 hrs by microtiter assay; type: nucleic-acid assay
Outline: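 Complex: DNA–methyl green reagent (20 mg/100 ml) in 0.05 M Tris-HCl pH 7.5 with 7.5 mM MgSO4, stirred 24 h at 37°. Samples dried from EtOH in wells, then complex added. A630 read at once and after 24 h dark at ambient temperature. Final corrected for initial, normalized to untreated complex. IC50 for 50% decrease by linear regression on semi-log plot; n = 3 to 5.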

Calf thymus DNA = test: Displacement of ethidium bromide from calf thymus type 1 DNA after 4 hrs by microtiter assay

In the case of CCOc1ccc(-c2nc3cc(-c4nc5cc(N6CCN(C)CC6)ccc5[nH]4)ccc3[nH]2)cc1, the IC50 (Nucleic Acid) is reported as 37 µg/mL (≈ 81.8 µM) and the IC50 (Calf thymus DNA) is reported as 33 µg/mL (≈ 72.9 µM).

Compound COc1c(O)c2c(c3cc(C(=O)N4CCc5c4c(O)c(OC)c4[nH]c(C(=O)N6C[C@H]7C[C@@]78C6=CC(=O)c6[nH]cc(C)c68)cc54)[nH]c13)CCN2C(N)=O [(+)-CC-1065] has an IC50 (Nucleic Acid) of 62 µg/mL (≈ 88.1 µM) and an IC50 (Calf thymus DNA) of 26 µg/mL (≈ 36.9 µM).

With COC(=O)C(O)(c1cc2c(c3oc([C@]4(C)C[C@@H]4C)cc(=O)c13)C(=O)c1c(ccc([C@H]3C[C@](C)(N(C)C)[C@H](O[C@@H]4C[C@H](OC)[C@H](O)[C@@H](C)O4)[C@H](C)O3)c1O)C2=O)[C@H]1O[C@H](C)[C@@H](O)[C@@H](OC)[C@@H]1O (some centres not stated) [ALTROMYCIN B] the IC50 (Nucleic Acid) was 67 µg/mL (≈ 72.5 µM) and the IC50 (Calf thymus DNA) was 44 µg/mL (≈ 47.6 µM).

For COc1cc2c(oc(=O)c3cc(C)cc(OC)c32)c2c([C@@H]3O[C@H](C)[C@H](O)[C@@](C)(O)[C@H]3O)ccc(O)c12 [CHRYSOMYCIN B], the IC50 (Nucleic Acid) was 20 µg/mL (≈ 40.3 µM).

With COc1cccc2c1C(=O)c1c(O)c3c(c(O)c1C2=O)C[C@@](O)(C(C)=O)C[C@@H]3O[C@H]1C[C@H](N)[C@H](O)[C@H](C)O1 [DAUNORUBICIN] the IC50 (Nucleic Acid) was 30 µg/mL (≈ 56.9 µM) and the IC50 (Calf thymus DNA) was 2 µg/mL (≈ 3.79 µM).

For N=C(N)c1ccc(/N=N/Nc2ccc(C(=N)N)cc2)cc1 [DIMINAZENE], the IC50 (Nucleic Acid) was 67 µg/mL (≈ 238 µM) and the IC50 (Calf thymus DNA) was 59 µg/mL (≈ 210 µM).

In the case of C/C=C\C1OC1(C)c1cc(=O)c2c(C)cc3c(c2o1)C(=O)c1c(O)c([C@H]2C[C@](C)(N(C)C)[C@@H](OC(C)=O)[C@@H](C)O2)cc([C@@H]2C[C@H](N(C)C)[C@@H](O)[C@@H](C)O2)c1C3=O (some centres not stated) [PLURAMYCIN], the IC50 (Nucleic Acid) is reported as 51 µg/mL (≈ 66 µM) and the IC50 (Calf thymus DNA) is reported as 3.6 µg/mL (≈ 4.66 µM).

For C/C=C\C1OC1(C)c1cc(=O)c2c(C)cc3c(c2o1)C(=O)c1c(O)c([C@H]2C[C@@](C)(N(C)C)[C@H](O)[C@H](C)O2)cc([C@@H]2C[C@H](N(C)C)[C@@H](O)[C@@H](C)O2)c1C3=O (some centres not stated) [RUBIFLAVIN], the IC50 (Nucleic Acid) was 17 µg/mL (≈ 23.3 µM) and the IC50 (Calf thymus DNA) was 13 µg/mL (≈ 17.8 µM).

Cn1cc(NC(=O)c2cc(NC(=O)c3cc(NC=O)cn3C)cn2C)cc1C(=O)NCCC(=N)N [STALLIMYCIN] was tested, and the IC50 (Nucleic Acid) was 18 µg/mL (≈ 37.4 µM) and the IC50 (Calf thymus DNA) was 4.3 µg/mL (≈ 8.93 µM).
